Experimental data gathered from unrelated publications.
Protocols differ between the studies behind these lines.
Target: Death-associated protein kinase 3 (DAPK3, Homo sapiens, UniProt O43293)

CC(C)(C)c1nc(-c2cccc(NS(=O)(=O)c3c(F)cccc3F)c2F)c(-c2ccnc(N)n2)s1  remaining activity (enzyme activity, inhibitor, radiometric; 1 µM): 54%
CN1CC(Oc2cnc(C#N)cc2-c2ccn3nc(NC(=O)C4CC4)cc3c2)C1  inhibition (enzyme activity, inhibitor; 1 µM): 4%
Cc1ccc(Nc2nccc(N(C)c3ccc4c(C)n(C)nc4c3)n2)cc1S(N)(=O)=O  inhibition (enzyme activity, inhibitor; 0.3 µM): -7%
COc1cc(Cl)c(C(=O)N[C@@H](CN[C@H]2CC[C@@H](N)CC2)Cc2ccc(C#N)cc2)cc1-c1ccc(CN[C@H](C)c2ccc(C)cc2)o1  remaining activity (enzyme activity, inhibitor; 1 µM): 89%
Clc1ccc(Nc2nnc(Cc3ccncc3)c3ccccc23)cc1  remaining signal (cell-free assay; 0.5 µM): 107%
O=C(Nc1cccnn1)N1CCC(=Cc2cccc(Oc3ccc(C(F)(F)F)cn3)c2)CC1  remaining binding (cell-free assay, competition with immobilised ligand; 1 µM): 79%
COc1cc2ncnc(Nc3ccc(F)c(Cl)c3)c2cc1OCCCN1CCOCC1  remaining signal (cell-free assay; 0.5 µM): 95.7%
Nc1ncnc2occ(-c3ccc(NC(=O)Nc4cc(C(F)(F)F)ccc4F)cc3)c12  remaining signal (cell-free assay, inhibitor; 20 µM): 7.9%
N#CC1(c2ccccn2)CCN(Cc2cc(C(=O)N3CCCC3)c(=O)n3ccccc23)CC1  remaining binding (cell-free assay, competition with immobilised ligand; 1 µM): 86%
COc1cc2ncnc(Nc3ccc(Oc4ccccc4)cc3C)c2cc1OC  inhibition (enzyme activity, inhibitor; 1 µM): -4%
Cc1cc(NC(=O)c2cccc(S(F)(F)(F)(F)F)c2)cc(-n2ccn3nc(-c4cccnc4)cc23)c1  remaining binding (cell-free assay, competition with immobilised ligand; 1 µM): 100%
Cc1cnc(NC2CCOCC2)nc1-n1cnc(C(=O)NC(CN)c2cc(F)cc(Cl)c2)c1 (stereo not shown)  remaining activity (enzyme activity, inhibitor, radiometric; 1 µM): 107%
CN([C@@H]1CCc2c(CC(=O)O)c3ccccc3n2C1)S(=O)(=O)c1ccc(F)cc1  remaining binding (cell-free assay, competition with immobilised ligand; 1 µM): 87%
Cc1ccc(NC(=O)c2ccc(C)c(C(F)(F)F)c2)cc1C#Cc1nn(C2CCC(O)CC2)c2ncnc(N)c12 (stereo not shown)  remaining signal (cell-free assay; 10 µM): 110%
COc1cc(-c2cc(-c3ccc(N4CCNCC4)cc3)cnc2C)cc(OC)c1OC  inhibition (enzyme activity, inhibitor; 1 µM): 2%
CC(C)(O)[C@H]1CC[C@H](Nc2ccc3ncc(-c4cccc(C(F)(F)F)c4)n3n2)CC1  remaining activity (enzyme activity, inhibitor; 1 µM): 120%
C[C@H](c1ccc(F)cc1)N(Cc1cccc(C(=O)O)c1)C(=O)c1cnc2ccccc2c1  remaining binding (cell-free assay, competition with immobilised ligand; 1 µM): 100%
N#CCCc1ccc2c(c1)-c1[nH]c3ccc([N+](=O)[O-])cc3c1CC(=O)N2  remaining signal (cell-free assay; 0.5 µM): 99.3%
Cc1nc(C2CCN(C(=O)c3ccc(OC(F)(F)F)cc3N)CC2)c2ncc(N3CCN(C)CC3)cc2n1  remaining binding (cell-free assay, competition with immobilised ligand; 1 µM): 100%
O=C(Nc1cnn(-c2csc(C(=O)NC3COC3)c2)c1)Nc1c(F)cccc1Cl  remaining activity (enzyme activity, inhibitor; 5 µM): 108%
O=C1Nc2ccc(Cl)cc2C1=Cc1cc(Cl)c(O)c(Cl)c1  remaining signal (cell-free assay; 0.5 µM): 82.3%
Cc1nc(Cc2cccc(C(F)(F)F)c2)sc1-c1ccc(C(N)=O)nc1  remaining binding (cell-free assay, competition with immobilised ligand; 1 µM): 88%
